# Key:
# Aspergillus niger [1] = assay: Fungicidal activity against Aspergillus niger BKMF-1119 after 6 hrs; type: functional; details: BKMF-1119, 6 h
# Outline: (§1)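 Tubes of test compound (5 to 500 per ml, 1 mL in nutrient agar) with fungi were incubated at 26 °C for 6 h. Inocula were then prepared in Sabouraud dextrose broth and incubated at 26 °C. The fungicidal concentration is the one giving total cell death.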
# Candida albicans [2] = assay: Fungicidal activity against Candida albicans 885-653 after 6 hrs; type: functional; details: 885-653, 6 h; outline: as §1
# Staphylococcus aureus [3] = assay: Bactericidal activity against Staphylococcus aureus 209p after 4 hrs; type: functional
# Outline: (§2)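 Tubes contained 1 mL test compound in nutrient agar, 5 to 500 per ml. Bacteria in normal saline broth (3 × 10⁵ cfu/ml, 1 mL) were added and held 4 h, then transferred onto meal-peptone agar plates and incubated at 37 °C. MBC is the dilution giving total cell death.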
# Bacillus cereus [4] = assay: Bactericidal activity against Bacillus cereus 8035 after 4 hrs; type: functional; details: Bacillus cereus, 8035, 4 h; outline: as §2
# Pseudomonas aeruginosa [5] = assay: Bactericidal activity against Pseudomonas aeruginosa 9027 after 4 hrs; type: functional; details: Pseudomonas aeruginosa, 9027, 4 h; outline: as §2
# Escherichia coli [6] = assay: Antibacterial activity against Escherichia coli F-50 measured every 24 hrs for 5 days by conventional dilution method; type: functional
# Outline: (§3)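 Broth dilution in nutrient broth, inoculum 3 × 10⁵ cfu/ml. MIC is the lowest concentration showing no growth, read visually every 24 h over 5 days. Run alongside a positive growth control and standard drug controls. Tests in duplicate, repeated twice.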
# [7] = tested on: Trichophyton mentagrophytes; assay: Fungicidal activity against Trichophyton mentagrophytes after 6 hrs; type: functional; outline: as §1
# Candida albicans [8] = assay: Antifungal activity against Candida albicans 885-653 measured every 24 hrs for 14 days by conventional dilution method; type: functional
# Outline: (§4)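 Dilution assay in Sabouraud dextrose broth, inoculum 2 × 10^3–4 cfu/ml. MIC is the lowest concentration with no visible growth after 14 days of incubation. Run alongside a positive growth control and standard drug controls. Tests in duplicate, repeated twice.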
# Pseudomonas aeruginosa [9] = assay: Antibacterial activity against Pseudomonas aeruginosa 9027 measured every 24 hrs for 5 days by conventional dilution method; type: functional; outline: as §3
# Aspergillus niger [10] = assay: Antifungal activity against Aspergillus niger BKMF-1119 measured every 24 hrs for 14 days by conventional dilution method; type: functional; outline: as §4
# Escherichia coli [11] = assay: Bactericidal activity against Escherichia coli F-50 after 4 hrs; type: functional; details: F-50, 4 h; outline: as §2
# Bacillus cereus [12] = assay: Antibacterial activity against Bacillus cereus 8035 measured every 24 hrs for 5 days by conventional dilution method; type: functional; outline: as §3
# Staphylococcus aureus [13] = assay: Antibacterial activity against Staphylococcus aureus 209p measured every 24 hrs for 5 days by conventional dilution method; type: functional; outline: as §3
# [14] = tested on: Trichophyton mentagrophytes; assay: Antifungal activity against Trichophyton mentagrophytes measured every 24 hrs for 14 days by conventional dilution method; type: functional; outline: as §4
# [15] = Acute toxicity in ip dosed mouse; type: organism-based; details: in vivo
# Outline: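 Mice; each compound given at 5 dose levels, 10 animals per dose (n = 50 per compound). Animals observed for 72 h; toxicity expressed as average lethal dose (LD50) calculated from mortality across dose groups.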
Structure (SMILES),MFC (Aspergillus niger [1]),MFC (Candida albicans [2]),MBC (Staphylococcus aureus [3]),MBC (Bacillus cereus [4]),MBC (Pseudomonas aeruginosa [5]),MIC (Escherichia coli [6]),MFC [7],MIC (Candida albicans [8]),MIC (Pseudomonas aeruginosa [9]),MIC (Aspergillus niger [10]),MBC (Escherichia coli [11]),MIC (Bacillus cereus [12]),MIC (Staphylococcus aureus [13]),MIC [14],LD50 [15]
CCCCCCCCC[n+]1cccc(-c2nc(-c3ccccc3)c3c(=O)n(CCCCCC)c4ccccc4n23)c1.[Br-],> 500 µg/mL,50 µg/mL,5 µg/mL,50 µg/mL,> 500 µg/mL,500 µg/mL,250 µg/mL,0.97 µg/mL,> 500 µg/mL,> 500 µg/mL,500 µg/mL,0.97 µg/mL,0.97 µg/mL,250 µg/mL,120 mg/kg
CCCCCCCCC[n+]1cccc(-c2nc(-c3ccccc3)c3c(=O)n(CCCCCC)c4ccccc4n23)c1.[I-],> 500 µg/mL,500 µg/mL,5 µg/mL,500 µg/mL,> 500 µg/mL,> 500 µg/mL,> 500 µg/mL,500 µg/mL,> 500 µg/mL,> 500 µg/mL,> 500 µg/mL,0.78 µg/mL,0.78 µg/mL,> 500 µg/mL,52.5 mg/kg

# Source: ChEMBL document CHEMBL2407024, “Antimicrobial activity of imidazo[1,5-a]quinoxaline derivatives with pyridinium moiety” (Eur J Med Chem, 2013)
